inhibition, IC50 and Selectivity data for 37 molecules are collected here from ChEMBL document CHEMBL1129944, “[[(Arylpiperazinyl)alkyl]thio]thieno[2,3-d]pyrimidinone derivatives as high-affinity, selective 5-HT1A receptor ligands” (J Med Chem, 1997).

What is called inhibition is the drop in the measured response relative to a control, in per cent. A lower inhibition goes with little suppression. One may read the IC50 as the concentration at which inhibition is half-maximal. A low value points to inhibition by little substance.

Test [1] deals with T1, 5-hydroxytryptamine receptor 1A (Rattus norvegicus) (UniProt P19327).
T1 sequence (whole entry): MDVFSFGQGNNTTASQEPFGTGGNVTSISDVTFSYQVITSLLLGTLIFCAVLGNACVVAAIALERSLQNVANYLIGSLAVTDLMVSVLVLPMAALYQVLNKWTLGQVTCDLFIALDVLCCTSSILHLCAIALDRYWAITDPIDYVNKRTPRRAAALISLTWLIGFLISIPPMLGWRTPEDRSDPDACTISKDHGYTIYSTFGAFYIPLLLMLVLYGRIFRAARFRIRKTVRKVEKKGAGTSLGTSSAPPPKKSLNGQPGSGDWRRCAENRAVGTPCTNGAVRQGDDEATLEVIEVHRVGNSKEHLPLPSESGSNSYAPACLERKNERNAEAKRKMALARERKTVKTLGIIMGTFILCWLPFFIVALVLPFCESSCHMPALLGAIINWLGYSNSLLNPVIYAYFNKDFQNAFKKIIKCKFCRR
In words: Compound at 10E-5 M was tested in vitro for the inhibition of radioligand [3H]8-OH-DPAT binding to 5-hydroxytryptamine 1A receptor in rat hippocampal membrane. Type of test: cell membranes. The note with it: Hippocampus.

Test [2] deals with T2, 5-hydroxytryptamine receptor 1A (Rattus norvegicus, UniProt P19327).
T2 sequence (P19327 whole entry): T1 sequence (whole entry)
Nature of the test: In vitro inhibitory concentration against radioligand [3H]8-OH-DPAT binding to 5-hydroxytryptamine 1A receptor in rat hippocampal membrane. Type of test: cell membranes, Hippocampus. Put shortly: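 Rat hippocampal membranes (male SD rats, ~150 g) were washed in 50 mM Tris-HCl pH 7.4, including 10 min at 37 °C. Incubation buffer contained 4 mM CaCl2 and 10 μM pargyline. Filtered onto GF/B and counted; 50% inhibitory concentration from fitted curves.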

Test [3] addresses Adrenergic receptor alpha-1 (Rattus norvegicus) (UniProt P15823+P23944+P43140). Nature of the test: Compound at 10E-5 M was tested in vitro for the inhibition of radioligand [3H]-prazosin binding to Alpha-1 adrenergic receptor in rat cortical membrane. Type of test: cell membranes.
The target in test [4] is T3, Adrenergic receptor alpha-1 (Rattus norvegicus, UniProt P15823+P23944+P43140).
T3 sequence (P15823 whole entry): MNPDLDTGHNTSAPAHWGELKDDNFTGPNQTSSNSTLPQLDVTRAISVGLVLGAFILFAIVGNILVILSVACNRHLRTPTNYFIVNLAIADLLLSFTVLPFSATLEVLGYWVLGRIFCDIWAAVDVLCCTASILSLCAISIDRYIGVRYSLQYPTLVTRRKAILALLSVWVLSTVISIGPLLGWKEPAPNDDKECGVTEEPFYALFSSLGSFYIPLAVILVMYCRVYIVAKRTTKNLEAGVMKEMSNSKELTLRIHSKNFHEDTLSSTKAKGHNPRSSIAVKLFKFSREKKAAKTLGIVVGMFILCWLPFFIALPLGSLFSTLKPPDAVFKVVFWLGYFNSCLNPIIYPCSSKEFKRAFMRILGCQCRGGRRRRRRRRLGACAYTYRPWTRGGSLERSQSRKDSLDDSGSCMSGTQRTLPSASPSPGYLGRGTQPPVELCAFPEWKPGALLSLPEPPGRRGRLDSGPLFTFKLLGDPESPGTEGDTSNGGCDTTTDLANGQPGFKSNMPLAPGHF
T3 sequence (P23944 whole entry): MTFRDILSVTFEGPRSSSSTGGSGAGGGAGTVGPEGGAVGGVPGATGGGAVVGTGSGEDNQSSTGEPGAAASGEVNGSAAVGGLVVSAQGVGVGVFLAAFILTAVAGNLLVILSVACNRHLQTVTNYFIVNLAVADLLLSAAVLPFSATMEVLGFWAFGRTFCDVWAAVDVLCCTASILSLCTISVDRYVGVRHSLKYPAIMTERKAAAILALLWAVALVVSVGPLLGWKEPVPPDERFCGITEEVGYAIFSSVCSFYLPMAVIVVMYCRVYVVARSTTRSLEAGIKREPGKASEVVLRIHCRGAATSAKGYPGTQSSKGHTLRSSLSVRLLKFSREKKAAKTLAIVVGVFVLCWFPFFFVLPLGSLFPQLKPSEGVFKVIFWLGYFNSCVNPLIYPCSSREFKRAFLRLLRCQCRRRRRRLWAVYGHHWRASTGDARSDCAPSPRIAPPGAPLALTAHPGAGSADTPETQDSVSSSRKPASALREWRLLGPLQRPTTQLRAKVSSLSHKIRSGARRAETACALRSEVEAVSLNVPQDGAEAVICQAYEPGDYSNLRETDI
T3 sequence (P43140 whole entry): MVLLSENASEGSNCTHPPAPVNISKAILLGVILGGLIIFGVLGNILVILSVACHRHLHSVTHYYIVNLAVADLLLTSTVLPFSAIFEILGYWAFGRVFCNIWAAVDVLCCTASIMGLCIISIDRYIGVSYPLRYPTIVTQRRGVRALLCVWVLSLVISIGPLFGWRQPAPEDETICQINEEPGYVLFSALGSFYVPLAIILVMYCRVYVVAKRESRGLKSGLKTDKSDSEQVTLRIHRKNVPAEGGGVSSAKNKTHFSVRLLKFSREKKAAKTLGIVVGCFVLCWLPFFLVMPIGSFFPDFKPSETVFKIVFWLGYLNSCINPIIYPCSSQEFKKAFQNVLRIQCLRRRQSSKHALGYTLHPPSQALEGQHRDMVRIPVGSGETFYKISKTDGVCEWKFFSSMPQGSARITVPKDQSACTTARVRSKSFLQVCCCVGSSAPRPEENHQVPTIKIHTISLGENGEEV
Nature of the test: In vitro inhibitory concentration against radioligand [3H]prazosin binding to alpha-1 adrenergic receptor in rat cortical membrane. Type of test: cell membranes. Put shortly: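 Male CRL:CD(SD)BR-COBS rats (~150 g) were decapitated. Cortex was homogenized in 50 mM Tris-HCl pH 7.4, spun at 50000g, given 10 min at 37 °C and washed. Incubation buffer had 0.1% ascorbic acid and 10 μM pargyline. GF/B filtration and scintillation counting; IC50 from dose-inhibition curves.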

For test [5], the target named is Serotonin 1a (5-HT1a) receptor/Adrenergic receptor alpha-1 (Rattus norvegicus) (UniProt P15823+P23944+P43140+P19327). In words: Selectivity for alpha-1-adrenergic receptor to that of 5-HT1A receptor. Type of test: protein assay. Put shortly: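 Ratio of IC50 at α1-adrenoceptors ([3H]prazosin, rat cortex) to IC50 at 5-HT1A receptors ([3H]-8-OH-DPAT, rat hippocampus). Each IC50 came from radioligand displacement curves.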

A value given as a limit tells only on which side of the number the result lay.

Take `Cc1ccc(N(CC2=NCCN2)c2cccc(O)c2)cc1`: in test [1], the inhibition is under 50%.
In test [2], `COc1ccccc1N1CCN(CCCSc2nc3sc4c(c3c(=O)[nH]2)CCCC4)CC1` showed an IC50 of 59 nM.
On to `COc1ccc(N2CCN(CCCSc3nc(O)c4c(C)c(C)sc4n3)CC2)cc1`, for which the inhibition in test [3] and in test [1] was under 50% throughout.
Consider `COc1ccccc1N1CCN(CCCSc2nc3sc(C)c(C)c3c(=O)n2Nc2ccccc2)CC1`, for which the IC50 worked out at 32 nM in test [4] and 497 nM in test [2]. This molecule also yielded a Selectivity in test [5] of 0.06.
For the molecule `Cc1sc2nc(SCCCN3CCN(c4ncccn4)CC3)nc(O)c2c1C`, the half-maximal inhibitory concentration (IC50) in test [4] came to 1098 nM. In test [5], this molecule came in with a Selectivity of 5.
For `Cc1sc2nc(SCCCN3CCN(c4ccccc4)CC3)n(N)c(=O)c2c1C`, the figures for the IC50 in test [4] and in test [2] were 43 nM and 3.3 nM, respectively. The molecule further yielded a Selectivity in test [5] of 13.
Consider `COc1ccccc1N1CCN(CCCSc2nc(O)c3c(n2)sc2ccccc23)CC1`, for which the IC50 in test [4] turned out to be 91 nM; in test [2] it was 46 nM. In test [5], this molecule gave a Selectivity of 2.
For the molecule `O=c1[nH]c(SCCCN2CCN(c3cccc4ccccc34)CC2)nc2sc(-c3ccccc3)cc12`, the IC50 in test [2] came out at 2010 nM.
In the case of `Cc1sc2nc(SCCCN3CCN(c4ccccc4Cl)CC3)nc(O)c2c1C`, the IC50 in test [4] was 161 nM. In test [5], this molecule returned a Selectivity of 0.35.
In the case of `COc1ccccc1N1CCN(CCCn2c(SC)nc3sc4c(c3c2=O)CCCC4)CC1`, the IC50 in test [4] was 95 nM; in test [2] it was 511 nM. This molecule displayed a Selectivity in test [5] of 0.2.
The molecule `O=c1[nH]c(SCCCN2CCN(c3cccc4ccccc34)CC2)nc2sc3c(c12)CCCC3` showed an IC50 in test [2] of 371 nM.
With `COc1ccccc1N1CCN(CCCSc2nc3sc4c(c3c(=O)n2C)CCCC4)CC1`, the IC50 in test [4] was found to be 64 nM; in test [2], 7 nM. The Selectivity in test [5] was determined as 9.
Consider `NCCc1c[nH]c2ccc(O)cc12`, for which, in test [3], the inhibition was under 50%.
With `COc1ccccc1N1CCN(CCCOc2nc(SC)nc3sc4c(c23)CCCC4)CC1`, the IC50 in test [4] is 75 nM; in test [2], 1420 nM. Moreover, the Selectivity in test [5] was determined as 0.05.
As for `Cc1sc2nc(SCCCN3CCN(c4ccc(Cl)cc4)CC3)nc(O)c2c1C`, the inhibition in test [3] and in test [1] was under 50% throughout.
Regarding `Oc1nc(SCCCN2CCN(c3cccc4ccccc34)CC2)nc2sc3c(c12)CCCC3`, the IC50 in test [4] amounted to 445 nM. For the same molecule, the Selectivity in test [5] is 1.
As to `O=c1[nH]c(SCCCN2CCN(c3ccccc3Cl)CC2)nc2sc3c(c12)CCCC3`, the IC50 in test [2] turned out to be 943 nM.
In the case of `Cc1sc2nc(SCCCN3CCN(c4ncccn4)CC3)n(C)c(=O)c2c1C`, the IC50 in test [4] came to 2030 nM; in test [2] it was 65 nM. Besides, the Selectivity in test [5] came out at 31.
As for `Cc1sc2[nH]c(=S)n(N)c(=O)c2c1C`, the IC50 in test [4] is over 10000 nM. In test [1], this molecule showed an inhibition of under 50%.
Take `COc1ccccc1N1CCN(CCSc2nc(O)c3c4c(sc3n2)CCCC4)CC1`: the IC50 in test [4] came to 20 nM. The same molecule returned a Selectivity in test [5] of 0.2.
In test [4], `Oc1nc(SCCCN2CCN(c3cccc4ccccc34)CC2)nc2sc(-c3ccccc3)cc12` displayed an IC50 of 2454 nM. This molecule displayed a Selectivity in test [5] of 1.
Take `COc1ccccc1N1CCN(CCc2nn3c(=O)c4c(C)c(C)sc4nc3s2)CC1`: the IC50 turned out to be 125 nM in test [4] and 42 nM in test [2]. In addition, in test [5], the Selectivity turned out to be 3.
Turning to `Cc1sc2nc(SCCCN3CCN(c4ncccn4)CC3)[nH]c(=O)c2c1C`, the IC50 in test [2] came to 226 nM.
As for `Cc1sc2nc(SCCCN3CCN(c4cccc(Cl)c4)CC3)nc(O)c2c1C`, the figures for the IC50 in test [4] and in test [2] were 299 nM and 986 nM, respectively. The molecule also came in with a Selectivity in test [5] of 0.3.
Take `COc1ccccc1N1CCN(CCCSc2nc(O)c3cc(-c4ccccc4)sc3n2)CC1`: the IC50 in test [4] was 224 nM; in test [2], 386 nM. In test [5], this molecule displayed a Selectivity of 0.6.
For `Cc1sc2nc(SCCCN3CCN(c4ccccc4Cl)CC3)[nH]c(=O)c2c1C`, the IC50 in test [2] came to 460 nM.
`Cc1sc2nc(SCCCN3CCN(c4cccc5ccccc45)CC3)nc(O)c2c1C`: in test [4], the IC50 is reported as 886 nM. Moreover, in test [5], the Selectivity came out at 2.5.
As to `Oc1nc(SCCCN2CCN(c3ccccc3Cl)CC2)nc2sc3c(c12)CCCC3`, the half-inhibitory concentration (IC50) in test [4] was determined as 168 nM. Besides, the Selectivity in test [5] is 0.2.
Regarding `COc1ccccc1N1CCN(CCCSc2nc3ccccc3c(=O)n2N)CC1`, the values for the IC50 in test [4] and in test [2] were 4 nM and 0.5 nM, respectively. The molecule also registered a Selectivity in test [5] of 8.
With `COc1ccccc1N1CCN(CCCSc2nc3sc4c(c3c(=O)n2N)CCCC4)CC1`, the values for the IC50 in test [4] and in test [2] were 39 nM and 1.3 nM, respectively. Moreover, the Selectivity in test [5] is 30.
The corresponding values for `Oc1nc(SCCCN2CCN(c3ncccn3)CC2)nc2sc3c(c12)CCCC3` are 1814 nM, 505 nM and 3.5.
For `COc1ccccc1N1CCN(CCCSc2nc3sccc3c(=O)n2N)CC1` the same measures were 2.9 nM, 1.2 nM and 2.
Consider `COc1ccccc1N1CCN(CCSc2nc3sc4c(c3c(=O)[nH]2)CCCC4)CC1`, for which the IC50 in test [2] stood at 97 nM.
`COc1ccccc1N1CCN(CCCSc2nc(O)c3c4c(sc3n2)CCCC4)CC1` came in with a half-inhibitory concentration (IC50) in test [4] of 38 nM. In test [5], the Selectivity was 0.6.
With `COc1ccccc1N1CCN(CCCSc2nc(O)c3c(C)c(C)sc3n2)CC1`, the IC50 in test [4] stood at 40 nM; in test [2], 24 nM. For the same molecule, the Selectivity in test [5] is 2.
Regarding `Cc1sc2nc(SCCCN3CCN(c4cccc5ccccc45)CC3)[nH]c(=O)c2c1C`, the IC50 in test [2] was found to be 355 nM.
Turning to `COc1ccccc1N1CCN(CCCSc2nc3sc(C)c(C)c3c(=O)n2C)CC1`, the IC50 was 27 nM in test [4] and 3 nM in test [2]. The same molecule gave a Selectivity in test [5] of 9.
